Data from ChEMBL document CHEMBL4177752, “Discovery of Novel Schizocommunin Derivatives as Telomeric G-Quadruplex Ligands That Trigger Telomere Dysfunction and the Deoxyribonucleic Acid (DNA) Damage Response” (J Med Chem, 2018).
Active and inactive are the calls of the source. No cut-off for these calls is given here.

Experiments:
HeLa = experiment: Antiproliferative activity against human HeLa cells after 48 hrs by MTT assay; assay type: functional, cell-based
How it was run: (§1)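 Cells seeded at 5.0×10^3 per well and exposed to a range of compound concentrations for 48 h. MTT (2.5 mg/mL solution) was then added for 4 h, formazan was dissolved in DMSO, and OD was read at 570 nm. HL-60 was grown in RPMI-1640 with 10% FBS, the other lines in DMEM with 10% FBS, at 37 °C and 5% CO2. Triplicates; IC50 taken from mean OD versus concentration curves.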

SiHa [1] = experiment: Induction of apoptosis in human SiHa cells after 96 hrs by annexin V-FITC/propidium iodide staining-based flow cytometric method; assay type: functional, cell-based
How it was run: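 SiHa cells were treated with compound or DMSO for 96 h, washed, resuspended in binding buffer, and stained with Annexin V-FITC and PI for 15 min in the dark. Apoptotic percentage was measured by flow cytometry; mean ± SEM.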

[2] = Inhibition of telomerase (unknown origin) by TRAP-LIG assay; design: species or system Homo sapiens
A549 = experiment: Antiproliferative activity against human A549 cells after 48 hrs by MTT assay; assay type: functional, cell-based; conditions: A549, 48 h; how it was run: as §1
Quadruplex DNA [3] = experiment: Stabilization of telomeric G-quadruplex DNA in human SiHa cells assessed as reduction of POT1/TRF2 co-localized foci per nucleus at 2 uM after 24 hrs by DAPI staining-based double immunofluorescence method; assay type: cell-based
How it was run: (§2)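 Cells were treated 24 h with 2 µM compound or 0.1% DMSO, then fixed (4% paraformaldehyde), permeabilized (0.5% Triton X-100) and blocked (5% goat serum). Staining used BG4 (80 ng/µL, 37 °C 3 h) with anti-FLAG, and/or γ-H2AX, TRF2 or POT1 antibodies at 4 °C overnight. Alexa 488/555 secondaries and DAPI followed. Foci or co-localized foci per nucleus were counted by confocal microscopy; mean ± SEM, two-tailed unpaired t test.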

HL-60 = experiment: Antiproliferative activity against human HL60 cells after 48 hrs by MTT assay; assay type: functional, cell-based; conditions: HL-60, 48 h; how it was run: as §1
SiHa [4] = experiment: Antiproliferative activity against human SiHa cells assessed as decrease in colony formation at 0.125 to 0.5 uM after 12 days by crystal violet staining-based assay; assay type: functional, cell-based
Quadruplex DNA [5] = experiment: Stabilization of telomeric G-quadruplex DNA in human U2OS cells assessed as increase in BG4 foci per nucleus at 2 uM after 24 hrs by DAPI staining-based immunofluorescence method; assay type: cell-based; how it was run: as §2
SiHa [6] = experiment: Antiproliferative activity against human SiHa cells after 48 hrs by MTT assay; assay type: functional, cell-based; how it was run: as §1
Quadruplex DNA [7] = experiment: Stabilization of telomeric G-quadruplex DNA in human SiHa cells assessed as delocalization of POT1 from TRF2 foci at 2 uM after 24 hrs by DAPI staining-based double immunofluorescence method; assay type: cell-based; how it was run: as §2
Quadruplex DNA [8] = experiment: Stabilization of telomeric G-quadruplex DNA in human U2OS cells assessed as induction of DNA damage response by measuring co-localization of gamma-H2AX and TRF2 foci per nucleus at 2 uM after 24 hrs by DAPI staining-based double immunofluorescence method; assay type: cell-based; how it was run: as §2
Quadruplex DNA [9] = experiment: Stabilization of telomeric G-quadruplex DNA in human U2OS cells assessed as induction of DNA damage response by measuring gamma-H2AX foci formation per nucleus at 2 uM after 24 hrs by DAPI staining-based immunofluorescence method; assay type: cell-based; how it was run: as §2
Mus musculus = experiment: Toxicity in BALB/C-nu/nu mouse xenografted with human SiHa cells assessed as decrease in body weight at 10 to 20 mg/kg, ip administered daily for 3 weeks measured everyday during compound dosing; assay type: organism-based; conditions: in vivo, 504 h
How it was run: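 SiHa cells (1×10^7 per 100 µL, serum-free DMEM) were injected subcutaneously. Grown tumors were divided into pieces and implanted into BALB/C-nu/nu mice. Caliper volume (1/2 × L × W²) and body weight were recorded daily; tumors were weighed at the end.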

Quadruplex DNA [10] = experiment: Stabilization of telomeric G-quadruplex DNA in human SiHa cells assessed as increase in phosphorylated p53 expression after 48 hrs by Western blot method; assay type: cell-based
How it was run: (§3)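 SiHa cells were treated with compound for 48 h and lysed in RIPA buffer. 20 µg protein was run on 10% SDS-PAGE and transferred to PVDF. Blots were blocked in 3% BSA, probed with primary antibodies (1:1,000, 4 °C 16 h) for p-ATR, p-CHK1 and p-P53, then secondaries (1:2,000, 2 h at room temperature).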

SiHa [11] = experiment: Induction of telomeric G-quadruplex DNA formation in human SiHa cells assessed as increase in colocalization of BG4/TRF2 foci per nucleus at 2 uM after 24 hrs by DAPI staining-based immunofluorescence method; assay type: cell-based; how it was run: as §2
U2OS = experiment: Induction of telomeric G-quadruplex DNA formation in human U2OS cells assessed as increase in co-localization of BG4/TRF2 foci per nucleus at 2 uM after 24 hrs by DAPI staining-based double immunofluorescence method; assay type: cell-based; how it was run: as §2
Quadruplex DNA [12] = experiment: Stabilization of telomeric G-quadruplex DNA in human SiHa cells assessed as increase in phosphorylated CHK1 expression after 48 hrs by Western blot method; assay type: cell-based; how it was run: as §3
Quadruplex DNA [13] = experiment: Binding affinity to HTG21 telomeric G-quadruplex DNA (unknown origin) by SPR method; assay type: nucleic-acid assay
How it was run: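 SPR: biotinylated HTG21 or hairpin DNA (200 nM) was folded in 50 mM Tris-HCl pH 7.4 with 100 mM KCl and captured to about 1,000 RU on an NLC chip against a blank reference cell. Ligand at 0.625–40 µM was injected at 25 µL/min (400 s association, 300 s dissociation) at 25 °C. The chip was regenerated with 1 M KCl and blank sensorgrams were subtracted.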

Quadruplex DNA [14] = experiment: Stabilization of telomeric G-quadruplex DNA in human SiHa cells assessed as increase in phosphorylated ATR expression after 48 hrs by Western blot method; assay type: cell-based; how it was run: as §3
SiHa [15] = experiment: Antiproliferative activity against human SiHa cells after 90 hrs by RTCA method; assay type: functional, cell-based
How it was run: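 SiHa proliferation was followed by real-time cellular analysis during 90 h of compound treatment at several concentrations.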

- IC50 (HeLa): 3.8 µM
- IC50 [2]: 9.6 µM
- IC50 (A549): 9.1 µM
- IC50 (HL-60): 2.5 µM
- Kd (Quadruplex DNA [13]): 8.1 µM
Structure (SMILES): CN(C)CCCNc1cc2nc(/C=C3\C(=O)Nc4cc(N5CCN(C)CC5)ccc43)[nH]c(=O)c2cc1F
- Activity (SiHa [1]): Dose-dependent effect
- Activity (Quadruplex DNA [3]): Active
- Activity (SiHa [4]): Active
- Activity (Quadruplex DNA [5]): Active
- IC50 (SiHa [6]): 2.8 µM
- Activity (Quadruplex DNA [7]): Active
- Activity (Quadruplex DNA [8]): Active
- Activity (Quadruplex DNA [9]): Active
- Activity (Mus musculus): Non-Toxic
- Activity (Quadruplex DNA [10]): Dose-dependent effect
- Activity (SiHa [11]): Active
- Activity (U2OS): Active
- Activity (Quadruplex DNA [12]): Dose-dependent effect
- Activity (Quadruplex DNA [14]): Dose-dependent effect
- Activity (SiHa [15]): Dose-dependent effect
